Sequences and labels used below:
B1: tRNA (parent)
chain: GUUCCGUUGGCGUAAUGGUAACGCGUCUCCCUCCUAAGGAGAAGACUGCGGGUUCGAGUCCCGUACGGAACG

This sample holds only a part of the variants without activity.

The variants in this data set derive from B1. Description: yeast fitness relative to wild type (ratio to wild type); higher = fitter; tRNA-Arg(CCU), competitive growth, 37 C, YPD. The procedure, abridged: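 Changes in genotype frequencies gave Darwinian fitness relative to wild type. Frequencies were read by 100-nucleotide paired-end sequencing of gene amplicons before and after pooled Saccharomyces cerevisiae strains, carrying tRNA-Arg(CCU) gene variants at the native locus, were competed in YPD at 37°C for 24 hours in six replicates. A genotype was kept only with ≥ 100 starting reads, and estimates < 0.5 were set to 0.5.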
With C5A A14G C22G A37U, the yeast fitness came to 0.683.

C4U U32G A40C: the yeast fitness is 0.57.

Take C5A C61G: the yeast fitness worked out at 0.609.

Regarding C5A C30G C31G U32C, the yeast fitness was determined as 0.598.

C5A G12C G18C C30A C31G U54G A65G: the yeast fitness is no more than 0.5.

Regarding C5A G10A A21C C24A A65C, the yeast fitness is no more than 0.5.

Turning to C5A C29G G67C, the yeast fitness came out at 0.588.

Consider C5A C27G, for which the yeast fitness stood at 0.709.

Consider C5A C30G A36G A57U A65U, for which the yeast fitness is no more than 0.5.

For the variant C5A C31G A37G A70U, the yeast fitness was 0.532.

Take C4U U16A A37U A65U: the yeast fitness was no more than 0.5.

Take C5A G17A A40G C46A: the yeast fitness was no more than 0.5.

On to C5A G12A G48A C61U, for which the yeast fitness is no more than 0.5.

C5A C27A U28G C55U: the yeast fitness was no more than 0.5.

Take C5A A15G A36G: the yeast fitness was no more than 0.5.

As for C5A C31U A69U, the yeast fitness worked out at 0.786.

For the variant C5A G6C G63A, the yeast fitness is no more than 0.5.

For the variant C4U U8A U16C A20U C29U A45C, the yeast fitness was no more than 0.5.

C4U U35C A70U: the yeast fitness amounted to 0.711.

As to C5A C24A, the yeast fitness was 0.727.

Turning to C5A A20C C22A A36C A69C, the yeast fitness was no more than 0.5.

On to C5A A15U U19C C31G G39A G58A G67A, for which the yeast fitness was no more than 0.5.

Regarding C4U U35G A45U, the yeast fitness amounted to 0.583.

As for C4U U8G A15U, the yeast fitness was no more than 0.5.

Take C5A C29A A70U: the yeast fitness was no more than 0.5.

Take C5A G12A A37G A43C C55G G68A: the yeast fitness is no more than 0.5.

With C5A C31U G48C C55A A69C, the yeast fitness was no more than 0.5.

For C4U U26A, the yeast fitness was found to be 0.86.

Take C5A C34G C66U: the yeast fitness is no more than 0.5.

C4U U13C G25A C60A C62U: the yeast fitness was no more than 0.5.

Take C5A C24U U64C: the yeast fitness is 0.639.

Consider C5A C11A C30U C31A C61A, for which the yeast fitness is no more than 0.5.

With C4U U47A U54C C61A, the yeast fitness is no more than 0.5.

Take C5A A14G A37G C49G C55U G56C G68A: the yeast fitness was no more than 0.5.

Consider C5A A14U, for which the yeast fitness is 0.654.

Regarding C5A A14G, the yeast fitness amounted to 0.912.

C5A A40U: the yeast fitness turned out to be 0.849.

As to C5A A37G, the yeast fitness came out at 0.7.

For the variant C5A G6C A15G A40G G67A, the yeast fitness is no more than 0.5.

Regarding C5A A14U C24U A40C, the yeast fitness is 0.564.

Regarding C4U U19A, the yeast fitness came out at 1.04.

On to C4U U19C, for which the yeast fitness came to 0.927.

Turning to C5A C33A A40C G41A U59A U64A C66G, the yeast fitness is 0.584.

Turning to C5A G17C A57C, the yeast fitness is 0.551.

With C5A C33A, the yeast fitness was found to be 0.67.

Take C5A C33U: the yeast fitness worked out at 0.603.

Turning to C5A C46U, the yeast fitness turned out to be 0.997.

As to C5A C46G, the yeast fitness came out at 0.719.

Take C5A C60U A65C: the yeast fitness was no more than 0.5.

For C5A A14U C27U C49G, the yeast fitness is no more than 0.5.

On to C5A C27A C34G, for which the yeast fitness was found to be 0.507.

In the case of C5A C31A A37C C46U, the yeast fitness was no more than 0.5.

In the case of C5A A15G C31U, the yeast fitness was determined as 0.657.

For the variant C5A C22U C27G C30G, the yeast fitness is no more than 0.5.

C5A C11U A21G C24A G52A C60A A69G: the yeast fitness is no more than 0.5.

As to C5A C33G C34A A40C G67A, the yeast fitness was no more than 0.5.

As for C4U U28C A36C G51A C66A, the yeast fitness is no more than 0.5.

As for C5A A20G C49A, the yeast fitness was 0.568.

As for C4U U16A A20U U35C G39C A42C G48A, the yeast fitness stood at 0.582.

As for C5A A21C U54C, the yeast fitness was no more than 0.5.

With C5A A20G A40G C49U, the yeast fitness was no more than 0.5.

For the variant C5A G12A U35C G44A G48C C55G A69U, the yeast fitness was no more than 0.5.

As to C5A C11G G25A C61A, the yeast fitness is no more than 0.5.

With C5A A20U G23A C66U, the yeast fitness was no more than 0.5.

With C5A C29U A69U, the yeast fitness worked out at 0.632.

For C5A C24G C49U, the yeast fitness was no more than 0.5.

In the case of C5A G17A C55U, the yeast fitness was no more than 0.5.

Turning to C5A C34G C49G A65G, the yeast fitness is no more than 0.5.

As for C4U U26A G52C, the yeast fitness stood at 0.569.

On to C5A C11A G17C A43G, for which the yeast fitness was no more than 0.5.

Turning to C5A G17A A40U, the yeast fitness is no more than 0.5.

As to C4U U8A C33U A36U, the yeast fitness worked out at 0.545.

Turning to C5A C31A C55A C61A G63A G67U, the yeast fitness was no more than 0.5.

With C5A A57U, the yeast fitness turned out to be 0.669.

In the case of C4U U28C, the yeast fitness stood at 1.02.

On to C4U U28G, for which the yeast fitness is 0.772.

Turning to C4U U8C A69U, the yeast fitness is 0.875.

For the variant C5A G10U C30U A43C A69C, the yeast fitness was no more than 0.5.

For C5A C11G C62G, the yeast fitness is no more than 0.5.

On to C5A A20U C31G C61U C66U, for which the yeast fitness is no more than 0.5.

As for C5A A15U C31G G39A G58A G67A, the yeast fitness is 0.558.

For the variant C4U U16C U32A G58A C60U, the yeast fitness was no more than 0.5.

Take C5A C11G C24A C55U G63C: the yeast fitness was no more than 0.5.

For C4U U19C C31A, the yeast fitness is no more than 0.5.

In the case of C4U U54A C62U, the yeast fitness was no more than 0.5.

Regarding C4U U35A A43U C62U G67C G68A, the yeast fitness was no more than 0.5.

Turning to C5A C11G A45C, the yeast fitness is no more than 0.5.

C5A A65C G68C: the yeast fitness was no more than 0.5.

With C5A A65C G68A, the yeast fitness came to 0.628.

Consider C5A C30U G41C, for which the yeast fitness was no more than 0.5.

On to C5A A14G C24A C66G, for which the yeast fitness is no more than 0.5.

Consider C4U U8A U13C C46A C61U, for which the yeast fitness was no more than 0.5.

Regarding C5A C11G A21U A65C, the yeast fitness is no more than 0.5.

As to C5A A14G U26A A37U G41A C62U, the yeast fitness was no more than 0.5.

In the case of C5A C27U G39C, the yeast fitness was no more than 0.5.

As to C5A A57G C61U, the yeast fitness is no more than 0.5.

For C4U U28C C29U G63C A65U, the yeast fitness is no more than 0.5.

As to C4U U13A A14U C29U A37G A57C, the yeast fitness is no more than 0.5.

Take C5A C34U C49A G52A: the yeast fitness was no more than 0.5.

In the case of C5A A15G G25A, the yeast fitness is 0.583.

As to C4U U16G A43U, the yeast fitness is 1.13.

Take C5A C29U: the yeast fitness is 0.731.

Take C5A C31U A37C: the yeast fitness is 0.561.

Turning to C4U U8C C27G A45C U47C C55U, the yeast fitness was no more than 0.5.

As for C5A A14G A20G C30A A40U G41C C61G G63C, the yeast fitness is no more than 0.5.

As for C5A A21G G23A G67C, the yeast fitness was determined as 0.591.

Regarding C5A G12C G18C C30A C31G U54G, the yeast fitness amounted to 0.605.

In the case of C4U U13A, the yeast fitness is 1.1.

Take C4U U13C: the yeast fitness was 0.884.

In the case of C5A A37C G38C C55U, the yeast fitness was determined as 0.598.

With C5A C34U U35A C49A U54A, the yeast fitness was 0.661.

Turning to C5A A45C, the yeast fitness was determined as 0.81.

For the variant C4U U64A, the yeast fitness stood at 0.852.

As to C4U U64G, the yeast fitness turned out to be 1.09.

With C5A C30A G51A, the yeast fitness was no more than 0.5.

For C5A C46G C49U, the yeast fitness was 0.727.

Regarding C5A A15U G25A U59C, the yeast fitness is no more than 0.5.

In the case of C5A A40U C60U C61G, the yeast fitness was determined as 0.525.

Consider C4U U16A U26C C27A U47C, for which the yeast fitness is no more than 0.5.

As to C5A C22A G56A, the yeast fitness was determined as 0.525.

In the case of C5A C27U G39C C49U G58C C62U, the yeast fitness was no more than 0.5.

Consider C5A C11G C61G, for which the yeast fitness was 0.502.

For C4U U8A A36C C61U, the yeast fitness was no more than 0.5.

For C5A C24G C31G G51C U59G, the yeast fitness is no more than 0.5.

In the case of C5A C22A A40G C60A, the yeast fitness is no more than 0.5.

As to C4U U26A G38A G63C, the yeast fitness is no more than 0.5.

As to C5A C34U, the yeast fitness is 0.786.

In the case of C5A G10A U35C C49A, the yeast fitness is no more than 0.5.

As for C5A C55A A69C, the yeast fitness was no more than 0.5.

For C5A G9C A36U G50A U59G, the yeast fitness is 0.542.

C5A C31A C55A C61A G63A: the yeast fitness worked out at 0.671.

Turning to C5A C24U A69C, the yeast fitness amounted to 0.641.

As to C5A C11G U28A A40U C55A, the yeast fitness was no more than 0.5.

For the variant C4U U59C C61A, the yeast fitness was no more than 0.5.

Take C5A G17A C34A: the yeast fitness was no more than 0.5.

Take C5A C11G G48C G67C: the yeast fitness is no more than 0.5.

For C4U U47A G67A, the yeast fitness is 0.607.

Regarding C5A G9A G41A U53C U64A, the yeast fitness was no more than 0.5.

Turning to C4U U35A G44C C66U G67U A70G, the yeast fitness is no more than 0.5.

On to C5A A45C C46G G48C U64C, for which the yeast fitness was no more than 0.5.

For C5A C34G C49G U64C, the yeast fitness was no more than 0.5.

In the case of C4U U13C A14G, the yeast fitness was 0.587.

Turning to C5A A14C A43C, the yeast fitness was no more than 0.5.

As to C5A C24U U35C C66U, the yeast fitness came out at 0.549.

Regarding C4U U16A A20G C66U, the yeast fitness was no more than 0.5.

Regarding C5A C31G G63U, the yeast fitness was no more than 0.5.

In the case of C5A C27U A69U, the yeast fitness was 0.711.

Take C4U U8C: the yeast fitness was found to be 0.942.

As to C4U U8A, the yeast fitness stood at 0.66.

Regarding C5A C11U U13G C29G C33A U59A, the yeast fitness is no more than 0.5.

On to C5A C22U, for which the yeast fitness amounted to 0.79.

For C5A C22G, the yeast fitness came out at 0.862.

In the case of C5A G9C A40G, the yeast fitness was no more than 0.5.

Regarding C5A C29A C30G C55U C61G A65C, the yeast fitness amounted to 0.554.

Regarding C4U U19A C30G A36C, the yeast fitness was 0.55.

As for C5A C55G, the yeast fitness amounted to 0.618.

Take C4U U13C U26A G63C: the yeast fitness is no more than 0.5.

On to C5A G17A G44C, for which the yeast fitness turned out to be 0.532.

For the variant C5A G17C A43U, the yeast fitness came out at 0.543.

For C5A C29G G56C U59A, the yeast fitness is 0.717.

C5A C34U C55A: the yeast fitness was no more than 0.5.

For the variant C5A C33A G38A A45C G52A U54G G67A, the yeast fitness is no more than 0.5.

For C5A G10C U26C G52C, the yeast fitness was no more than 0.5.

Consider C5A A21G C22G C27A C33U A40U C55G, for which the yeast fitness is no more than 0.5.

Regarding C5A C22U G39A U47C C61U, the yeast fitness was no more than 0.5.

Regarding C5A A15U C31G G39A C49U G58A G67A, the yeast fitness was no more than 0.5.

For the variant C5A A14C C49A, the yeast fitness was no more than 0.5.

The values above are taken from the RNAGym collection of RNA variant scans (doi:10.1126/science.aae0568).
